# Assay results pooled from the literature.
# Target: Phosphatidylinositol 5-phosphate 4-kinase type-2 gamma (PIP4K2C, Homo sapiens, UniProt Q8TBX8)
# Residues used in one study (Q8TBX8 1-421): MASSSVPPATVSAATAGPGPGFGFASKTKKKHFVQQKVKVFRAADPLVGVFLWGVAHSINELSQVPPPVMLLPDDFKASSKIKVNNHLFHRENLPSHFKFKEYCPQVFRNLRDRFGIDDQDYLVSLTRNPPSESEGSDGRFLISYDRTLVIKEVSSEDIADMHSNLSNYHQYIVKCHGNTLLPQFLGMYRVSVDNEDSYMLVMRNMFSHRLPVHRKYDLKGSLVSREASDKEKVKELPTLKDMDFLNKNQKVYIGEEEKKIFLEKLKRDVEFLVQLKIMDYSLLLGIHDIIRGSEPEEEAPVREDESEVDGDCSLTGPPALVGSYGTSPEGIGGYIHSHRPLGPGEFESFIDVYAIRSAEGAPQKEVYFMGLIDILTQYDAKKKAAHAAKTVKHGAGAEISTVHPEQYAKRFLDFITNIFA
SMILES,read-out,technique,tested at,remaining binding
CN(CCCC(F)(F)F)c1nccc(-c2cnn3ncccc23)n1,binding,,1 µM,100%
COc1cnc(Nc2cccc(S(N)(=O)=O)c2)nc1N1CCN(c2ccccc2)C(=O)C1,binding,competition with immobilised ligand,1 µM,0.95%
C[C@H]1CCN(c2nccc(-c3cnn4ncccc34)n2)C1,binding,,1 µM,42%
CCN1CCN(Cc2ccc(C(=O)Nc3ccc(C)c(Oc4ccc5c(c4)CC(=O)N5)c3)cc2C(F)(F)F)CC1,binding,competition with immobilised ligand,1 µM,100%
CNCc1ccccc1-c1csc([C@H](C)Nc2nc(C)nc3cc(OC)c(OC)cc23)c1,cell-free assay,competition with immobilised ligand,1 µM,100%
Cc1nc(NC(=O)N2CCC[C@H]2C(N)=O)sc1-c1ccnc(C(C)(C)C(F)(F)F)c1,binding,competition with immobilised ligand,10 µM,100%
N[C@H]1CCN(c2nccc(-c3cnn4ncccc34)n2)C1,binding,,1 µM,81%
CCS(=O)(=O)c1cc2cc(C[C@@](O)(CC(C)(C)c3ccc(F)cc3C(N)=O)C(F)(F)F)[nH]c2cn1,cell-free assay,competition with immobilised ligand,1 µM,100%
O=C(c1ccc(Nc2ncc(Cl)c(-c3ccc(Cl)s3)n2)cc1)N1CCC(N2CCCC2)CC1,binding,competition with immobilised ligand,1 µM,5.9%
CC(C)CC(=O)N1CCc2nc(-c3ccc(Br)cc3)nc(N(C)Cc3ccccc3)c2C1,cell-free assay,competition with immobilised ligand,0.1 µM,96%
O=C(NCCCN1CCOCC1)c1ccc(Nc2nccc(-c3cc4ccccc4s3)n2)cc1,binding,competition with immobilised ligand,1 µM,1.9%
FC(F)(F)Oc1cccc(-c2cnc3ccc(-c4ccncc4)nn23)c1,cell-free assay,competition with immobilised ligand,5 µM,32%
Cc1cnn2ncc(-c3ccnc(N(C)C)n3)c2c1,binding,,1 µM,80%
c1ccc(N2CCN(Cc3nc4ccccc4[nH]3)CC2)nc1,binding,competition with immobilised ligand,1 µM,86%
F[C@@H]1CCN(c2nccc(-c3cnn4ncccc34)n2)C1,binding,,1 µM,100%
Cc1cnc(Nc2ccc(C(=O)N3CCC(N4CCCC4)CC3)cc2)nc1-c1cc2ccccc2s1,binding,competition with immobilised ligand,1 µM,5.6%
Cn1cc(Cl)c2c(Oc3c(F)cc(Nc4cc(Cl)nc(N)n4)cc3F)ccnc21,cell-free assay,competition with immobilised ligand,0.1 µM,96%
O=C(Nc1c[nH]nc1C(=O)NC1CCNCC1)c1cc(F)cc(F)c1,binding,competition with immobilised ligand,1 µM,76%
CNC(=O)c1ccc(Nc2ncc(C(F)(F)F)c(NCc3nccnc3N(C)S(C)(=O)=O)n2)cc1,cell-free assay,competition with immobilised ligand,0.1 µM,40%
CN(C)c1nccc(-c2cnc3ncccn23)n1,binding,,1 µM,93%
Cc1c(NC(=O)c2cc(C(N)=O)nc3cc(F)ccc23)c(C(F)(F)F)nn1Cc1ccc(C(C)(C)C)cc1,cell-free assay,competition with immobilised ligand,1 µM,76%
COc1ncc2cc3ccccc3nc2c1C#N,cell-free assay,competition with immobilised ligand,5 µM,100%
